# According to ChEMBL document CHEMBL1124627, “Long-acting dihydropyridine calcium antagonists. 3. Synthesis and structure-activity relationships for a series of 2-[(heterocyclylmethoxy)methyl] derivatives” (J Med Chem, 1989):
# Columns and labels:
# Cavia porcellus = organism: Cavia porcellus; assay: Negative logarithm of the molar concentration required to depress contraction in the Langendorff-perfused guinea pig heart by 25%.; type: functional
# Rattus norvegicus = organism: Rattus norvegicus; assay: Negative logarithm of molar concentration required to block calcium-induced contraction of potassium depolarized rat aorta by 50%; type: functional
# [1] = biological target: Voltage-dependent L-type calcium channel subunit alpha-1C (Rattus norvegicus, UniProt P22002); assay: Selectivity for vascular (Ca pIC50) over cardiac (negative inotropy IC25) calcium channels; type: functional
# Canis familiaris = assay: Coronary vasodilator activity in dogs, after administration of a dose of 150 micorg/kg intravenously; type: functional, Canis lupus familiaris
# In short: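 Anesthetized beagle dogs fitted with catheters for blood pressure, left ventricular pressure and intravenous dosing. Coronary blood flow was measured by hydrogen clearance with platinum electrodes in the coronary sinus and femoral artery, and cardiac output by thermodilution. Coronary vascular resistance was derived from these measurements. A single intravenous dose was given, and the CVR fall was followed over time to assess duration of action.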
# Chain of Voltage-dependent L-type calcium channel subunit alpha-1C (P22002 whole entry): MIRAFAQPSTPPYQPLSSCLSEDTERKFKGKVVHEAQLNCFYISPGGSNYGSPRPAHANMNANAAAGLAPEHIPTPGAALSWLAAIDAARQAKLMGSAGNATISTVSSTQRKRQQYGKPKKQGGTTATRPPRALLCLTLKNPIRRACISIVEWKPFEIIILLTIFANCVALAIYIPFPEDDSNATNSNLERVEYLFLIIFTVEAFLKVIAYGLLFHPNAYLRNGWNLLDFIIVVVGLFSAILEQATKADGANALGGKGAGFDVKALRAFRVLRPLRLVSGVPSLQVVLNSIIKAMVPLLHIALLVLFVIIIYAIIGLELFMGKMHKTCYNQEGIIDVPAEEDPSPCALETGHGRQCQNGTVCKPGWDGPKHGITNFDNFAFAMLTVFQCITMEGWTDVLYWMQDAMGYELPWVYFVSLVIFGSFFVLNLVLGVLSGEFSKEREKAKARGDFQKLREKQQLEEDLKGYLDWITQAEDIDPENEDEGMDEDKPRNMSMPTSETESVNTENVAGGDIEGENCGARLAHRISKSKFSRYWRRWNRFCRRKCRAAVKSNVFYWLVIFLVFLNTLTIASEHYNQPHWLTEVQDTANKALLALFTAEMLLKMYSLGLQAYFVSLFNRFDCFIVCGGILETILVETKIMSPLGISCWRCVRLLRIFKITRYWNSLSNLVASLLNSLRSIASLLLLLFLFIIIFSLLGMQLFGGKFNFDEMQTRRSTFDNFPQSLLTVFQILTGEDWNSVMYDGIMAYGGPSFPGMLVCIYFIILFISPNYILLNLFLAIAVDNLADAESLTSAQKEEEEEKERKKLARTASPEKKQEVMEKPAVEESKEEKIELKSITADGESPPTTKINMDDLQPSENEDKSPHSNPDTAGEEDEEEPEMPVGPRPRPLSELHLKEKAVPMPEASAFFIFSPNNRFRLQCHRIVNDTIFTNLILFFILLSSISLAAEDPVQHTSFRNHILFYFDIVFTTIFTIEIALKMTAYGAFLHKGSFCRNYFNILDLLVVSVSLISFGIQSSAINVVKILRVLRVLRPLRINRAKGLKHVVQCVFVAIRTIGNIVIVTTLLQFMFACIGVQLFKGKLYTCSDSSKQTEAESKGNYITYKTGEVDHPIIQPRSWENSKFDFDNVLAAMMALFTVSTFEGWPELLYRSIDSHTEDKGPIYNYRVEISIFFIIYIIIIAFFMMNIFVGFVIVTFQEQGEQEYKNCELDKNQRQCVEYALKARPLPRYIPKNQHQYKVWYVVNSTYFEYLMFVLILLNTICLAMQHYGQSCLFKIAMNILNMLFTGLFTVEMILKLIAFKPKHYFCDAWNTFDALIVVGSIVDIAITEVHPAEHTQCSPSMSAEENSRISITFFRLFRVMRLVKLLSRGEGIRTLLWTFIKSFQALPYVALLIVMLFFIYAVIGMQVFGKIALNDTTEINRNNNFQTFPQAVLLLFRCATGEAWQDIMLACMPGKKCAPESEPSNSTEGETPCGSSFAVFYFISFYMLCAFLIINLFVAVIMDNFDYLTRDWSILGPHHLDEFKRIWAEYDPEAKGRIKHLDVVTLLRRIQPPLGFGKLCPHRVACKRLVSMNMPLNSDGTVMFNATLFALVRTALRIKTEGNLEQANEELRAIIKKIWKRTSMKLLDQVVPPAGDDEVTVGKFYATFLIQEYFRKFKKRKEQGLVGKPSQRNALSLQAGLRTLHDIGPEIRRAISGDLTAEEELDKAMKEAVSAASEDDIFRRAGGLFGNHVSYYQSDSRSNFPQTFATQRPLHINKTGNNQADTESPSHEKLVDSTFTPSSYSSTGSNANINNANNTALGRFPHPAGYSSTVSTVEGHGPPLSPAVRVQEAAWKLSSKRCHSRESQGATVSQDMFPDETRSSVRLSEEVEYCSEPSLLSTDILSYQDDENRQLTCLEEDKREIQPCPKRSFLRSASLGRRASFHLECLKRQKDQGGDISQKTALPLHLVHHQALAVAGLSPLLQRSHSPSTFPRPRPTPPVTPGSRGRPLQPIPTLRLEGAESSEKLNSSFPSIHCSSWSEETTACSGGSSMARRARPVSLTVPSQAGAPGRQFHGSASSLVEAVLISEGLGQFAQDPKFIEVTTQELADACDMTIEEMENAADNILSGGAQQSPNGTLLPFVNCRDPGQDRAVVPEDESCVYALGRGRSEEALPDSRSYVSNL
SMILES,pIC25 (Cavia porcellus),IC50 (Rattus norvegicus) [nM],Selectivity index [1],Decrease (Canis familiaris) [%]
CCO/C(O)=C1\C(COCc2cc(O)nc(CN3CCOCC3)n2)=NC(C)=C(C(=O)OC)C1c1cccc(Cl)c1Cl (centres undefined),6.9,3.98,32,–
COC(=O)C1=C(C)NC(C)=C(C(=O)OC)C1c1ccccc1[N+](=O)[O-] [NIFEDIPINE],7.5,–,8,77
CCO/C(O)=C1\C(COCc2cc(=O)n(CCO)c(N)n2)=NC(C)=C(C(=O)OC)C1c1cccc(Cl)c1Cl (centres undefined),7,3.16,32,–
